Sampled rows, rich in hits. Any-hit rate of the full collection: about 1.8%.
Cneo AK release: causes C. neoformans cell lysis. adenylate kinase release luminescence, 4 h; normalised: neutral wells 0, clomiphene wells 100. lysis activity, % at 15 µM. 360,000 compounds, 0.2% hits;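 active = mean lysis activity across replicates of at least 80%, whatever share of replicates individually reach that level; inactive = mean lysis activity below 80%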
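Assay system: C. neoformans cells. Amount: yeast cell density of 5 × 10^6 cells/mL. Technique: AK luminescence. Buffer or medium: YPD. Times: static 4 h at 37 °C with compound, 1 h detection. Dosing: single-point compound dose. Read-out: lysis from increased AK signal.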
Statin myotox sup: suppressors of simvastatin-induced myotoxicity in C2C12 myotubes; ATP luminescence, 48 h; scaled: DMSO 0, geranylgeraniol control 100; rescue of ATP level, % at 7.49 µM; AID 602340; 330,000 compounds, 0.78% hits;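 active = mean ATP rescue above about 67%, or every replicate alone reaching that limit, limit read from the data, passing the limit was not always enough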;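 note: myotubes were challenged with 10 µM simvastatin during compound exposure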
Mot1-301 SUMO: SUMOylation pathway inhibition by Mot1-301 growth rescue | S. cerevisiae Mot1-301 growth rescue, ATP luminescence, 38.5C; percent above DMSO median, 100 means doubled | growth rescue, % at 18.8 µM | 320,000 compounds, 1% hits | AID 2716;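 active = every valid replicate shows activation above 250% relative to neutral control wells; inactive = the rest, any valid replicate at or below 250%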
Efflux pump inh: antifungal efflux pump inhibition, Nile Red retention; AID 485275; S. cerevisiae Candida pump triplex; inhibition, % at 10 µM; 330,000 compounds, 0.44% hits;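 active = plate passing quality check with inhibition over a set limit, or well fluorescence over plate mean plus 4 SD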;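 note: Nile Red retained in pooled yeast measured as flow cytometry median fluorescence; higher means more Nile Red kept so more efflux inhibition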
Large screens that a line does not name were inactive.

COC(=O)c1cc(NS(=O)(=O)c2ccc(C(C)C)cc2)ccc1N1CCOCC1	Mot1-301 SUMO 314 (no result: Cneo AK release, Statin myotox sup)
CCCCCn1c(CCC(=O)Oc2ccccc2OC)nc2c1c(=O)[nH]c(=O)n2CCCC	Statin myotox sup 129.2
O=C(CCn1c(=O)[nH]c2ccsc2c1=O)N(CCc1ccccc1)Cc1ccccc1	none
CCOc1ccc(OCCCCN(C)C)cc1	Statin myotox sup 90
O=C(c1cccs1)N(Cc1cc2ccccc2[nH]c1=O)c1ccccc1	none (no result: Cneo AK release, Statin myotox sup)
CC1CCN(c2ncnc3c2cnn3Cc2ccc(Cl)cc2)CC1	Statin myotox sup 172
N#C/C(=C/c1ccc(-c2cc(C(=O)O)cc(C(=O)O)c2)o1)c1nc2ccccc2s1	Efflux pump inh 0.8 (no result: Cneo AK release, Statin myotox sup)
Cc1c(/C(O)=C2/C(=O)C(=O)N(CCN3CCOCC3)C2c2ccco2)cnn1-c1ccccc1 (stereo not given)	none (no result: Mot1-301 SUMO, Efflux pump inh)
C[C@@H]1CN([C@H](C)CO)C(=O)c2cccc(NS(=O)(=O)c3cccs3)c2O[C@H]1CN(C)C(=O)Nc1ccc(C(F)(F)F)cc1	Statin myotox sup 73.5 (no result: Mot1-301 SUMO, Efflux pump inh)
CCC1=C(OC(=O)N(CC)CC)N2C(=O)OC(=NCCc3c[nH]c4ccccc34)[C@]2(Cc2ccccc2)[C@H]2C1=CC[C@H]1C(=O)N(c3ccccc3)C(=O)[C@H]12	none
COc1ccc(N(C(=O)c2ccco2)S(=O)(=O)c2cc(OC)ccc2OC)cc1	Statin myotox sup 104
N#CCCN1CCN(S(=O)(=O)c2ccc(C3CCCCC3)cc2)CC1	none
O=C(NC1CCCCC1)C(c1ccccc1F)N(Cc1ccco1)C(=O)c1ccccn1 (stereo not given)	Mot1-301 SUMO 310
O=C(NC1CCCCC1)N[C@H]1C=C[C@@H](CC(=O)N2CCOCC2)O[C@@H]1CO	Cneo AK release 92.9 (no result: Mot1-301 SUMO, Efflux pump inh)
COc1ccc(S(=O)(=O)N2CCCCCC2)cc1C(=O)OCC(=O)NCC(C)C	none
CC(C)CNC(=O)COC(=O)c1cc(S(=O)(=O)N2CCCCC2)ccc1N1CCOCC1	Mot1-301 SUMO 277 (no result: Statin myotox sup)
CC(=O)c1ccc(N2CCN(S(=O)(=O)c3c(C(=O)N4CCCCC4)c(C)n(C)c3C)CC2)cc1	none
C[C@H](CO)N1C[C@H](C)[C@H](CN(C)C(=O)Nc2ccccc2)OCc2ccccc2-c2c(n(C)c3ccccc23)C1=O	none (no result: Mot1-301 SUMO, Efflux pump inh)
C[C@H](CO)N1C[C@H](C)[C@H](CN(C)C(=O)Nc2ccc(F)cc2)Oc2ccc(NC(=O)C3CCCCC3)cc2C1=O	none (no result: Mot1-301 SUMO, Efflux pump inh)
Cc1noc(C)c1NC(=O)Nc1cccc2c1O[C@H](CN(C)Cc1ccc(-c3ccccc3)cc1)[C@@H](C)CN([C@@H](C)CO)C2=O	Statin myotox sup 98 (no result: Mot1-301 SUMO, Efflux pump inh)
Cc1cc(C)nc(SC(C(=O)O)c2ccccc2)n1 (stereo not given)	none (no result: Cneo AK release, Statin myotox sup)
COCCCNCCCCOc1ccc(Br)cc1C	Mot1-301 SUMO 269 (no result: Cneo AK release, Statin myotox sup)
CCn1c(C)c(C(C)=O)c(N2CCN(c3ccccc3)CC2)nc1=S	none (no result: Cneo AK release, Statin myotox sup)
Cc1cc(C(=O)COC(=O)C2=NNC(=O)CC2)c(C)n1-c1ccccc1	Statin myotox sup 140.8 (no result: Mot1-301 SUMO)
O=C(CSc1nc(-c2ccco2)cc(C(F)(F)F)n1)N1CCSCC1	Statin myotox sup 86.4
CCC(=O)N/N=C(\C)CC(=O)Nc1ccc2ccccc2c1	none
C[C@H]1CN([C@@H](C)CO)C(=O)Cc2cc(NS(=O)(=O)c3ccccc3)ccc2O[C@@H]1CN(C)Cc1ccc(Cl)c(Cl)c1	Statin myotox sup 103 (no result: Mot1-301 SUMO, Efflux pump inh)
C[C@H](CO)N1C[C@H](C)[C@H](CN(C)C)OCCCC[C@H](C)Oc2ccc(NC(=O)Nc3cccc4ccccc34)cc2C1=O	none (no result: Mot1-301 SUMO, Efflux pump inh)
O=C(NCc1ccc(Cl)cc1)C1C2C=CC3(CN(Cc4cccnc4)C(=O)C13)O2 (stereo not given)	none
COCCCN1C(=O)C(=O)/C(=C(/O)c2ccc(OCC(C)C)cc2)C1c1cccnc1 (stereo not given)	none (no result: Cneo AK release)
Cc1ccc(N2C(=O)CCSC23C(=O)Nc2ccccc23)cc1 (stereo not given)	none (no result: Mot1-301 SUMO)
O=C(NC1CCCCC1)N[C@@H]1C=C[C@@H](CC(=O)N2CCOCC2)O[C@@H]1CO	none (no result: Mot1-301 SUMO, Efflux pump inh)
CCN1CCN(C(=O)Cn2ncc3c2-c2ccccc2OC3)CC1	none
CCn1ccc(=N)cc1	Statin myotox sup 113
C=C1c2ccccc2O[C@H](C(=O)OCC)[C@@H]1C1CCCCC1	none (no result: Mot1-301 SUMO)
CCC(C)CCN1C(N(C)C)=NC[C@@H]1C (stereo not given in full)	Statin myotox sup 149, Mot1-301 SUMO 318
CC(=O)N1[C@@H]2c3ccc(-c4ccccc4)c(=O)n3C[C@H]1[C@H](CO)[C@H]2C(=O)Nc1ccccc1	Cneo AK release 87 (no result: Mot1-301 SUMO, Efflux pump inh)
CN(C)C1=NC[C@H](Cc2ccccc2)N1CC1CCCCCC1	Statin myotox sup 96.8
CCOC(=O)N1CCN(C(=O)C2CC(c3ccccc3OC)=NO2)CC1 (stereo not given)	Statin myotox sup 106
CC(=O)Nc1ccc(NCCc2cccs2)cc1	none (no result: Mot1-301 SUMO, Efflux pump inh)

Source: PubChem (several laboratories)
